According to ChEMBL document CHEMBL3525963, “Tissue distribution and elimination of [14C]apixaban in rats” (Drug Metab Dispos, 2011):

Experiments:
Details in all cases: in vivo
[1] = tested on: Lung; assay: Biodistribution in female Sprague-Dawley rat lung at 5 mg/kg, po administered as single dose measured after 72 hrs; assay type: ADME, organism-based; set-up: dose 5 mg/kg, dosed compound name [14C]-apixaban, route oral
Outline: (§1)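 Quantitative whole-body autoradiography was run after a single 5 mg/kg (100 μCi/kg) oral gavage to fasted female or pregnant SD rats, one rat per time point. Carcasses were frozen in hexane/dry ice, and 40 µm sagittal sections were dried at −20°C for at least 48 h. Sections were exposed to a phosphor plate alongside [14C]glucose standards (0.001–6.5 µCi/g). Results are µg eq/g, with LLOQ 0.037 µg eq/g.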

[2] = tested on: Pancreas; assay: Biodistribution in pregnant Sprague-Dawley rat pancreas at 5 mg/kg, po administered as single dose measured after 0.5 hrs; assay type: ADME, organism-based; set-up: dose 5 mg/kg, dosed compound name [14C]-apixaban, route oral
[3] = tested on: Blood; assay: Cmax in female Sprague-Dawley rat blood at 5 mg/kg, po administered as single dose; assay type: ADME, organism-based; set-up: dose 5 mg/kg, dosed compound name [14C]-apixaban, route oral
Outline: (§2)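 Fasted male, female or pregnant SD rats received a single oral gavage of 5 mg/kg (100 μCi/kg) in 0.5% Tween 80/Labrafil. One rat was killed per time point, up to 168 h (48 h for pregnant). Blood was collected into K3EDTA. Blood radioactivity came from autoradiogram or LSC data, and Cmax was taken from the concentration-time profile.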

[4] = Drug excretion in Sprague-Dawley rat feces at 30 mg/kg, po administered as single dose after 0 to 168 hrs
[5] = tested on: Thymus; assay: Biodistribution in female Sprague-Dawley rat thymus at 5 mg/kg, po administered as single dose measured after 0.5 hrs; assay type: ADME, organism-based; set-up: dose 5 mg/kg, dosed compound name [14C]-apixaban, route oral
Outline: (§3)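 [¹⁴C]Apixaban given by oral gavage at 5 mg/kg (100 μCi/kg) in 0.5% Tween 80 in Labrafil (1.0 mg/mL dosing solution) to rats fasted overnight through 4 h post-dose. One rat per time point; carcass frozen in hexane/dry ice. Quantitative whole-body autoradiography used 40 µm sagittal sections and a phosphor imaging plate calibrated with [¹⁴C]glucose standards (0.001–6.5 μCi/g). Read-out in µg eq apixaban/g; LLOQ 0.037 μg eq/g.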

[6] = tested on: Rattus norvegicus; assay: Biodistribution in pregnant Sprague-Dawley rat pituitary gland at 5 mg/kg, po administered as single dose measured after 48 hrs; assay type: ADME, organism-based; set-up: dose 5 mg/kg, dosed compound name [14C]-apixaban, route oral
Outline: (§4)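 Pregnant SD rats (270-319 g) were fasted overnight and given one oral gavage of 5 mg/kg (100 μCi/kg) in 0.5% Tween 80 in Labrafil. One rat was euthanized per time point (0.5, 1, 4, 8, 24, 48 h) and the carcass frozen. 40 µm sagittal sections were phosphor-imaged against [14C]glucose standards and results reported as µg eq/g; LLOQ 0.037 µg eq/g.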

[7] = tested on: Muscle tissue; assay: Biodistribution in female Sprague-Dawley rat muscle at 5 mg/kg, po administered as single dose measured after 8 hrs; assay type: ADME, organism-based; set-up: dose 5 mg/kg, dosed compound name [14C]-apixaban, route oral; outline: as §3
[8] = tested on: Blood; assay: AUC (0 to t) in lactating Sprague-Dawley rat blood at 5 mg/kg, po administered as single dose; assay type: ADME, organism-based; set-up: dose 5 mg/kg, dosed compound name [14C]-apixaban, route oral
[9] = tested on: Rattus norvegicus; assay: Biodistribution in pregnant Sprague-Dawley rat amnion at 5 mg/kg, po administered as single dose measured after 1 hr; assay type: ADME, organism-based; set-up: dose 5 mg/kg, dosed compound name [14C]-apixaban, route oral
[10] = tested on: Harderian gland; assay: Biodistribution in male Sprague-Dawley rat harderian gland at 5 mg/kg, po administered as single dose measured after 4 hrs; assay type: ADME, organism-based; set-up: dose 5 mg/kg, dosed compound name [14C]-apixaban, route oral; outline: as §3
[11] = tested on: Harderian gland; assay: Biodistribution in female Sprague-Dawley rat harderian gland at 5 mg/kg, po administered as single dose measured after 24 hrs; assay type: ADME, organism-based; set-up: dose 5 mg/kg, dosed compound name [14C]-apixaban, route oral; outline: as §1
[12] = tested on: Rattus norvegicus; assay: Biodistribution in female Sprague-Dawley rat pituitary gland at 5 mg/kg, po administered as single dose measured after 4 hrs; assay type: ADME, organism-based; set-up: dose 5 mg/kg, dosed compound name [14C]-apixaban, route oral
Outline: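 [14C]apixaban (20 μCi/mL in dosing solution) in 0.5% Tween 80 in Labrafil given by oral gavage to fasted female rats, 206-213 g, at 100 μCi/kg. One rat per time point was euthanized and snap-frozen. Sagittal 40 µm whole-body sections were read by QWBA phosphor imaging against [14C]glucose standards. Results are in µg eq apixaban/g, with LLOQ 0.037 μg eq/g.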

[13] = tested on: Blood; assay: Cmax in pregnant Sprague-Dawley rat blood at 5 mg/kg, po administered as single dose; assay type: ADME, organism-based; set-up: dose 5 mg/kg, dosed compound name [14C]-apixaban, route oral; outline: as §2
[14] = tested on: Rattus norvegicus; assay: Biodistribution in pregnant Sprague-Dawley rat brown fat at 5 mg/kg, po administered as single dose measured after 8 hrs; assay type: ADME, organism-based, Brown adipose tissue; set-up: dose 5 mg/kg, dosed compound name [14C]-apixaban, route oral
[15] = tested on: Spleen; assay: Biodistribution in female Sprague-Dawley rat spleen at 5 mg/kg, po administered as single dose measured after 0.5 hrs; assay type: ADME, organism-based; set-up: dose 5 mg/kg, dosed compound name [14C]-apixaban, route oral; outline: as §3
[16] = tested on: Pancreas; assay: Biodistribution in pregnant Sprague-Dawley rat pancreas at 5 mg/kg, po administered as single dose measured after 8 hrs; assay type: ADME, organism-based; set-up: dose 5 mg/kg, dosed compound name [14C]-apixaban, route oral; outline: as §4
[17] = tested on: Brain; assay: Biodistribution in pregnant Sprague-Dawley rat brain at 5 mg/kg, po administered as single dose measured after 4 hrs; assay type: ADME, organism-based; set-up: dose 5 mg/kg, dosed compound name [14C]-apixaban, route oral
[18] = tested on: Rattus norvegicus; assay: Biodistribution in pregnant Sprague-Dawley rat brown fat at 5 mg/kg, po administered as single dose measured after 0.5 hrs; assay type: ADME, organism-based, Brown adipose tissue; set-up: dose 5 mg/kg, dosed compound name [14C]-apixaban, route oral
[19] = tested on: Rattus norvegicus; assay: Biodistribution in female Sprague-Dawley rat kidney cortex at 5 mg/kg, po administered as single dose measured after 72 hrs; assay type: ADME, organism-based; set-up: dose 5 mg/kg, dosed compound name [14C]-apixaban, route oral; outline: as §1
[20] = tested on: Adrenal gland; assay: Biodistribution in female Sprague-Dawley rat adrenal gland at 5 mg/kg, po administered as single dose measured after 4 hrs; assay type: ADME, organism-based; set-up: dose 5 mg/kg, dosed compound name [14C]-apixaban, route oral; outline: as §3
[21] = tested on: Blood; assay: Biodistribution in female Sprague-Dawley rat blood at 5 mg/kg, po administered as single dose measured after 1 hr; assay type: ADME, organism-based; set-up: dose 5 mg/kg, dosed compound name [14C]-apixaban, route oral; outline: as §3
[22] = tested on: Heart; assay: Biodistribution in male Sprague-Dawley rat heart at 5 mg/kg, po administered as single dose measured after 24 hrs; assay type: ADME, organism-based; set-up: dose 5 mg/kg, dosed compound name [14C]-apixaban, route oral
Outline: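 Fasted male SD rats (225-252 g) each received one oral gavage dose of [14C]apixaban, 5 mg/kg (100 μCi/kg), in 0.5% Tween 80/Labrafil vehicle. One rat was killed per time point, from 0.5 to 168 h. Frozen carcasses were cut into 40 µm sagittal whole-body sections and read by QWBA phosphor imaging against [14C]glucose calibrants. Results are in µg apixaban eq/g; BLQ <0.037 µg eq/g.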

[23] = tested on: Rattus norvegicus; assay: Biodistribution in pregnant Sprague-Dawley rat kidney cortex at 5 mg/kg, po administered as single dose measured after 8 hrs; assay type: ADME, organism-based; set-up: dose 5 mg/kg, dosed compound name [14C]-apixaban, route oral
[24] = tested on: Blood; assay: Biodistribution in pregnant Sprague-Dawley rat blood at 5 mg/kg, po administered as single dose measured after 48 hrs; assay type: ADME, organism-based; set-up: dose 5 mg/kg, dosed compound name [14C]-apixaban, route oral
Outline: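 Fasted pregnant SD rats (n=6, 270-319 g) each received one oral gavage dose of [14C]apixaban, 5 mg/kg (100 μCi/kg), in 0.5% Tween 80/Labrafil. One rat was killed at each of 0.5, 1, 4, 8, 24 and 48 h. Carcasses were frozen in hexane/dry ice, cut into 40 µm sagittal sections, exposed to phosphor plates and quantified against [14C]glucose standards as µg eq/g. LLOQ was 0.037 µg eq/g.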

[25] = tested on: Rattus norvegicus; assay: Biodistribution in fetal kidney of pregnant Sprague-Dawley rat at 5 mg/kg, po administered as single dose measured after 48 hrs; assay type: ADME, organism-based; set-up: dose 5 mg/kg, dosed compound name [14C]-apixaban, route oral; outline: as §1
[26] = AUC (0 to t) in lactating Sprague-Dawley rat milk at 5 mg/kg, po administered as single dose; assay type: ADME, organism-based; set-up: dose 5 mg/kg, dosed compound name [14C]-apixaban, route oral
Outline: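 Fasted lactating SD rats received 5 mg/kg [14C]apixaban orally (formulation 5.0 mg/mL, 20 μCi/mL). Oxytocin was injected subcutaneously 15 min before collection, and 1 mL milk was taken under anesthesia by milking machine. Sampling was predose and at 0.5–24 h, 3 rats per time point. Plasma was obtained at 1300g for 10 min. Duplicate 50–100 µL aliquots were counted by LSC for 10 min. AUC was calculated in WinNonlin.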

Question: Which Radiolabel recovery [1] does the source give for `COc1ccc(-n2nc(C(N)=O)c3c2C(=O)N(c2ccc(N4CCCC[14C]4=O)cc2)CC3)cc1` here?
Answer: Not sampled as not visualised in autoradiograph

Question: And the Radiolabel recovery [2]?
Answer: 0.89 ugequiv/g

Question: What about the Cmax [3] of the same compound?
Answer: 880 ngequiv/g

Question: And the Radiolabel recovery [4]?
Answer: 74%

Question: What about the Radiolabel recovery [5] of the same compound?
Answer: 0.2 ugequiv/g

Question: What about the Radiolabel recovery [6] of the same compound?
Answer: Not sampled as not visualised in autoradiograph

Question: And the Radiolabel recovery [7]?
Answer: 0.08 ugequiv/g

Question: And the AUCt [8]?
Answer: 1940 ngequiv.hr/g

Question: What about the Radiolabel recovery [9] of the same compound?
Answer: 2.12 ugequiv/g

Question: And the Radiolabel recovery [10]?
Answer: 0.42 ugequiv/g

Question: What about the Radiolabel recovery [11] of the same compound?
Answer: Not detected assumed BLQ

Question: What about the Radiolabel recovery [12] of the same compound?
Answer: 0.48 ugequiv/g

Question: What about the Cmax [13] of the same compound?
Answer: 1440 ngequiv/g

Question: And the Radiolabel recovery [14]?
Answer: 0.06 ugequiv/g

Question: And the Radiolabel recovery [15]?
Answer: 0.29 ugequiv/g

Question: What about the Radiolabel recovery [16] of the same compound?
Answer: 0.09 ugequiv/g

Question: And the Radiolabel recovery [17]?
Answer: < 0.037 ugequiv/g

Question: And the Radiolabel recovery [18]?
Answer: 1.08 ugequiv/g

Question: And the Radiolabel recovery [19]?
Answer: Not detected assumed BLQ

Question: And the Radiolabel recovery [20]?
Answer: 0.9 ugequiv/g

Question: And the Radiolabel recovery [21]?
Answer: 0.88 ugequiv/g

Question: What about the Radiolabel recovery [22] of the same compound?
Answer: Not detected assumed BLQ

Question: What about the Radiolabel recovery [23] of the same compound?
Answer: 0.21 ugequiv/g

Question: And the Radiolabel recovery [24]?
Answer: Not detected assumed BLQ

Question: And the Radiolabel recovery [25]?
Answer: Not sampled as not visualised in autoradiograph

Question: What about the AUCt [26] of the same compound?
Answer: 103000 ngequiv.hr/g
